# Reference: ChEMBL document CHEMBL1155452, “Oncocin (VDKPPYLPRPRPPRRIYNR-NH2): a novel antibacterial peptide optimized against gram-negative human pathogens” (J Med Chem, 2010)
# Where a SMILES comes first, the peptide text is derived from it. [ ]: non-standard residue; d: D form. Orn = NCCC[C@H](N)C(=O)O
# Columns and labels:
# Micrococcus luteus = assay: Antibacterial activity against Micrococcus luteus ATCC 10240 after 20 hrs by broth microdilution assay; assay type: functional; conditions: ATCC 10240, 20 h
# How it was run: (§1)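 Nutrient-broth overnight cultures diluted in 1% TSB; E. coli BL21AI 7.5 × 10^5 cells/well, M. luteus ATCC 10240 2 × 10^6 cells/well. Peptides serially 2-fold diluted in 1% TSB from 128 to typically 0.5 μg/mL. Incubation at 37 °C; A595 read after 20 ± 2 h. MIC is the lowest concentration with absorbance not above medium only. Triplicate.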
# Escherichia coli [1] = assay: Antibacterial activity against Escherichia coli BL21 AI after 20 hrs by broth microdilution assay; assay type: functional; how it was run: as §1
# HeLa = assay: Cytotoxicity against human HeLa cells at 600 ug/ml after 24 hrs by MTT assay; assay type: cell-based
# How it was run: (§2)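 HeLa (1.5 × 10^4/well, seeded overnight) or SH-SY5Y (2 × 10^4/well, differentiated 5 days with 10 μM trans-retinoic acid) in DMEM/Ham's F-12 with 5% or 15% FBS. Peptide added at 600 μg/mL for 24 h at 37 °C, 5% CO2. MTT 0.5 mg/mL for 4 h, then SDS/HCl for 16 h; A590 read against 650 nm. Normalized to PBS (100%); DMSO 12% as positive control.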
# SH-SY5Y = assay: Cytotoxicity against human SH-SY5Y cells at 600 ug/ml after 24 hrs by MTT assay; assay type: cell-based; how it was run: as §2
# Klebsiella pneumoniae [2] = assay: Antimicrobial activity against Klebsiella pneumoniae DSM 681 after 20 hrs by broth microdilution method; assay type: functional; conditions: DSM 681, 20 h
# How it was run: (§3)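 Pathogens grown overnight on Columbia agar. Colonies suspended in 0.9% saline to OD 0.1, diluted 1:300 in 1% TSB, final (1-2) × 10^5 cfu/well. Peptides 2-fold serially diluted in 1% TSB from 128 to typically 0.5 μg/mL. Incubation at 37 °C; A595 read after 20 ± 2 h. MIC is the lowest concentration with absorbance not above medium only. Triplicate.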
# Pseudomonas aeruginosa [3] = assay: Antimicrobial activity against Pseudomonas aeruginosa ATCC 27853 after 20 hrs by broth microdilution method; assay type: functional; conditions: ATCC 27853, 20 h
# How it was run: (§4)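 Pathogenic strains grown overnight on Columbia agar, colonies suspended in 0.9% saline to OD 0.1, diluted 1:300 in 1% TSB; final (1-2) × 10^5 cfu/well. Peptides 2-fold serially diluted in 1% TSB from 128 μg/mL, typically to 0.5 μg/mL. Incubated 37 °C, absorbance at 595 nm after 20 ± 2 h, in triplicate; MIC = lowest concentration with absorbance not exceeding medium only.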
# Klebsiella pneumoniae [4] = assay: Antimicrobial activity against Klebsiella pneumoniae ATCC 27799 after 20 hrs by broth microdilution method; assay type: functional; conditions: ATCC 27799, 20 h; how it was run: as §4
# Enterobacter cloacae [5] = assay: Antimicrobial activity against Enterobacter cloacae Ha089 after 20 hrs by broth microdilution method; assay type: functional; conditions: Ha089, 20 h; how it was run: as §3
# Pseudomonas aeruginosa [6] = assay: Antimicrobial activity against Pseudomonas aeruginosa 60909001 after 20 hrs by broth microdilution method; assay type: functional; conditions: Pseudomonas aeruginosa, 60909001, 20 h; how it was run: as §4
# Escherichia coli [7] = assay: Antimicrobial activity against Escherichia coli 70502001 after 20 hrs by broth microdilution method; assay type: functional; conditions: Escherichia coli, 70502001, 20 h; how it was run: as §3
# Escherichia coli [8] = assay: Antimicrobial activity against Escherichia coli 70430001 after 20 hrs by broth microdilution method; assay type: functional; conditions: Escherichia coli, 70430001, 20 h; how it was run: as §3
# Pseudomonas aeruginosa [9] = assay: Antimicrobial activity against Pseudomonas aeruginosa Walter after 20 hrs by broth microdilution method; assay type: functional; how it was run: as §4
# Pseudomonas aeruginosa [10] = assay: Antimicrobial activity against Pseudomonas aeruginosa 60811001 after 20 hrs by broth microdilution method; assay type: functional; conditions: Pseudomonas aeruginosa, 60811001, 20 h; how it was run: as §4
# Klebsiella pneumoniae [11] = assay: Antimicrobial activity against Klebsiella pneumoniae 63 after 20 hrs by broth microdilution method; assay type: functional; conditions: Klebsiella pneumoniae, 63, 20 h; how it was run: as §4
# Acinetobacter baumannii [12] = assay: Antimicrobial activity against Acinetobacter baumannii ICB 14067 after 20 hrs by broth microdilution method; assay type: functional; conditions: ICB 14067, 20 h; how it was run: as §3
# Escherichia coli [13] = assay: Antimicrobial activity against Escherichia coli 205024 after 20 hrs by broth microdilution method; assay type: functional; conditions: Escherichia coli, 205024, 20 h; how it was run: as §3
# Stenotrophomonas [14] = assay: Antimicrobial activity against Stenotrophomonas ICB 308054 after 20 hrs by broth microdilution method; assay type: functional; conditions: ICB 308054, 20 h; how it was run: as §3
# Proteus vulgaris [15] = assay: Antimicrobial activity against Proteus vulgaris ICB 9095 after 20 hrs by broth microdilution method; assay type: functional; conditions: ICB 9095, 20 h; how it was run: as §3
# Acinetobacter baumannii [16] = assay: Antimicrobial activity against Acinetobacter baumannii ICB 14072 after 20 hrs by broth microdilution method; assay type: functional; conditions: ICB 14072, 20 h; how it was run: as §3
# Enterobacter cloacae [17] = assay: Antimicrobial activity against Enterobacter cloacae Ha89 after 20 hrs by broth microdilution method; assay type: functional; conditions: Ha89, 20 h; how it was run: as §3
# Klebsiella pneumoniae [18] = assay: Antimicrobial activity against Klebsiella pneumoniae 57 USA after 20 hrs by broth microdilution method; assay type: functional; how it was run: as §3
# Escherichia coli [19] = assay: Antimicrobial activity against Escherichia coli Neumann after 20 hrs by broth microdilution method; assay type: functional; how it was run: as §3
# Pseudomonas aeruginosa [20] = assay: Antimicrobial activity against Pseudomonas aeruginosa 70108001 after 20 hrs by broth microdilution method; assay type: functional; conditions: Pseudomonas aeruginosa, 70108001, 20 h; how it was run: as §4
# Enterobacter cloacae [21] = assay: Antimicrobial activity against Enterobacter cloacae Ha185 after 20 hrs by broth microdilution method; assay type: functional; conditions: Ha185, 20 h; how it was run: as §4
# Klebsiella pneumoniae [22] = assay: Antimicrobial activity against Klebsiella pneumoniae ATCC 12657 after 20 hrs by broth microdilution method; assay type: functional; conditions: ATCC 12657, 20 h; how it was run: as §3
# Escherichia coli [23] = assay: Antimicrobial activity against Escherichia coli 70329001 after 20 hrs by broth microdilution method; assay type: functional; conditions: Escherichia coli, 70329001, 20 h; how it was run: as §3
# Acinetobacter baumannii [24] = assay: Antimicrobial activity against Acinetobacter baumannii M17 after 20 hrs by broth microdilution method; assay type: functional; conditions: M17, 20 h; how it was run: as §3
# Acinetobacter baumannii [25] = assay: Antimicrobial activity against Acinetobacter baumannii ICB 9250 after 20 hrs by broth microdilution method; assay type: functional; conditions: ICB 9250, 20 h; how it was run: as §3
# Stenotrophomonas [26] = assay: Antimicrobial activity against Stenotrophomonas ICB 7789 after 20 hrs by broth microdilution method; assay type: functional; conditions: ICB 7789, 20 h; how it was run: as §3
# Enterobacter cloacae [27] = assay: Antimicrobial activity against Enterobacter cloacae Ha088 after 20 hrs by broth microdilution method; assay type: functional; conditions: Ha088, 20 h; how it was run: as §3
# Stenotrophomonas [28] = assay: Antimicrobial activity against Stenotrophomonas ICB 7569 after 20 hrs by broth microdilution method; assay type: functional; conditions: ICB 7569, 20 h; how it was run: as §3
# [29] = Stability in 100% mouse serum assessed as half life at 75 ug/ml by MALDI-TOF-MS analysis; assay type: ADME, cell-free
# How it was run: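 Peptide at 75 μg/mL final in pooled mouse serum (undiluted or 25% v:v aqueous), 37 °C. Triplicate aliquots taken at 0, 30, 60, 120 and 240 min and precipitated with 3% TCA on ice for 10 min. Supernatant neutralized with NaOH and analysed by RP-HPLC on C18 with TFA-containing gradient. Amounts expressed relative to 0 min; metabolites identified by MALDI-TOF-MS.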
# Proteus vulgaris [30] = assay: Antimicrobial activity against Proteus vulgaris ICB 9081 after 20 hrs by broth microdilution method; assay type: functional; conditions: ICB 9081, 20 h; how it was run: as §3
# Escherichia coli [31] = assay: Antimicrobial activity against Escherichia coli 8474 after 20 hrs by broth microdilution method; assay type: functional; conditions: Escherichia coli, 8474, 20 h; how it was run: as §3
# Enterobacter cloacae [32] = assay: Antimicrobial activity against Enterobacter cloacae 34654 after 20 hrs by broth microdilution method; assay type: functional; conditions: Enterobacter cloacae, 34654, 20 h; how it was run: as §3
# Pseudomonas aeruginosa [33] = assay: Antimicrobial activity against Pseudomonas aeruginosa PAO1 after 20 hrs by broth microdilution method; assay type: functional; conditions: PAO1, 20 h; how it was run: as §4
# Escherichia coli [34] = assay: Antimicrobial activity against Escherichia coli 70419002 after 20 hrs by broth microdilution method; assay type: functional; conditions: Escherichia coli, 70419002, 20 h; how it was run: as §3
# Klebsiella pneumoniae [35] = assay: Antimicrobial activity against Klebsiella pneumoniae 8085 after 20 hrs by broth microdilution method; assay type: functional; conditions: Klebsiella pneumoniae, 8085, 20 h; how it was run: as §3
# Escherichia coli [36] = assay: Antimicrobial activity against Escherichia coli 455/7 after 20 hrs by broth microdilution method; assay type: functional; conditions: 455/7, 20 h; how it was run: as §3
# Pseudomonas aeruginosa [37] = assay: Antimicrobial activity against Pseudomonas aeruginosa 61118003 after 20 hrs by broth microdilution method; assay type: functional; conditions: Pseudomonas aeruginosa, 61118003, 20 h; how it was run: as §4
# Pseudomonas aeruginosa [38] = assay: Antimicrobial activity against Pseudomonas aeruginosa DSM 3227 after 20 hrs by broth microdilution method; assay type: functional; conditions: DSM 3227, 20 h; how it was run: as §4
# Acinetobacter baumannii [39] = assay: Antimicrobial activity against Acinetobacter baumannii ICB 14073 after 20 hrs by broth microdilution method; assay type: functional; conditions: ICB 14073, 20 h; how it was run: as §3
compound,measurement,setting,value
H-VDKPPYLPRPKPPRRIYNNR-OH,MIC,Micrococcus luteus,16 µg/mL
same,MIC,Escherichia coli [1],16 µg/mL
H-VDKPPYLPRPPPPRRIYNNR-OH,MIC,Micrococcus luteus,64 µg/mL
same,MIC,Escherichia coli [1],128 µg/mL
H-GKPRPYSPRPTSHPRPIRV-OH [DROSOCIN],Activity,HeLa,Non-toxic
same,Activity,SH-SY5Y,Non-toxic
CC[C@H](C)[C@H](NC(=O)[C@H](CCCN)NC(=O)[C@H](CCCNC(=N)N)NC(=O)[C@@H]1CCCN1C(=O)[C@@H]1CCCN1C(=O)[C@H](CCCNC(=N)N)NC(=O)[C@@H]1CCCN1C(=O)[C@H](CCCNC(=N)N)NC(=O)[C@@H]1CCCN1C(=O)[C@H](CC(C)C)NC(=O)[C@H](Cc1ccc(O)cc1)NC(=O)[C@@H]1CCCN1C(=O)[C@@H]1CCCN1C(=O)[C@H](CCCCN)NC(=O)[C@H](CC(=O)O)NC(=O)[C@@H](N)C(C)C)C(=O)N[C@@H](Cc1ccc(O)cc1)C(=O)N[C@@H](CC(N)=O)C(=O)N[C@@H](CCCN)C(N)=O (H-VDKPPYLPRPRPPR[Orn]IYN[Orn]-NH2),MIC,Klebsiella pneumoniae [2],0.5 µg/mL
same,MIC,Pseudomonas aeruginosa [3],2 µg/mL
same,MIC,Klebsiella pneumoniae [4],1 µg/mL
same,MIC,Enterobacter cloacae [5],0.25 µg/mL
same,MIC,Pseudomonas aeruginosa [6],1 µg/mL
same,MIC,Escherichia coli [7],1 µg/mL
same,MIC,Escherichia coli [8],0.5 µg/mL
same,MIC,Pseudomonas aeruginosa [9],4 µg/mL
same,MIC,Pseudomonas aeruginosa [10],2 µg/mL
same,MIC,Klebsiella pneumoniae [11],2 µg/mL
same,MIC,Acinetobacter baumannii [12],1 µg/mL
same,MIC,Escherichia coli [13],1 µg/mL
same,MIC,Stenotrophomonas [14],32 µg/mL
same,MIC,Proteus vulgaris [15],4 µg/mL
same,MIC,Acinetobacter baumannii [16],1 µg/mL
same,MIC,Enterobacter cloacae [17],0.25 µg/mL
same,MIC,Klebsiella pneumoniae [18],0.5 µg/mL
same,MIC,Escherichia coli [19],0.5 µg/mL
same,MIC,Pseudomonas aeruginosa [20],2 µg/mL
same,MIC,Enterobacter cloacae [21],0.5 µg/mL
same,MIC,Klebsiella pneumoniae [22],0.5 µg/mL
same,MIC,Escherichia coli [23],1 µg/mL
same,MIC,Acinetobacter baumannii [24],1 µg/mL
same,MIC,Acinetobacter baumannii [25],0.5 µg/mL
same,MIC,Stenotrophomonas [26],32 µg/mL
same,MIC,Enterobacter cloacae [27],0.25 µg/mL
same,MIC,Stenotrophomonas [28],16 µg/mL
same,Activity,HeLa,Non-toxic
same,half-life at 75 ug/ml,[29],3 h
same,Activity,SH-SY5Y,Non-toxic
same,MIC,Proteus vulgaris [30],8 µg/mL
same,MIC,Escherichia coli [31],0.5 µg/mL
same,MIC,Micrococcus luteus,8 µg/mL
same,MIC,Enterobacter cloacae [32],0.5 µg/mL
same,MIC,Pseudomonas aeruginosa [33],2 µg/mL
same,MIC,Escherichia coli [34],2 µg/mL
same,MIC,Klebsiella pneumoniae [35],0.5 µg/mL
same,MIC,Escherichia coli [36],0.5 µg/mL
same,MIC,Pseudomonas aeruginosa [37],1 µg/mL
same,MIC,Pseudomonas aeruginosa [38],4 µg/mL
same,MIC,Escherichia coli [1],8 µg/mL
same,MIC,Acinetobacter baumannii [39],1 µg/mL
H-VDKPPYLPRPTPPRRIYNNR-OH,MIC,Micrococcus luteus,64 µg/mL
same,MIC,Escherichia coli [1],128 µg/mL
H-VDKPPYLPRPRPPRRIYNRN-NH2,MIC,Micrococcus luteus,128 µg/mL
same,MIC,Escherichia coli [1],16 µg/mL
